Laboratory results reported in ChEMBL document CHEMBL3286094, “Synthesis and biological evaluation of novel bisbenzimidazoles as Escherichia coli topoisomerase IA inhibitors and potential antibacterial agents” (J Med Chem, 2014).
Values after ≈ are worked out from the molar mass of the structure shown. Active and inactive are the calls of the source. The rule behind the calls is not given here.

Columns and labels:
Escherichia coli [1] = experiment: Bactericidal activity against ampicillin/tetracycline-resistant Escherichia coli IP18 isolated from water source by agar plating method
Escherichia coli [2] = experiment: Antibacterial activity against chloroamphenicol/ampicillin/kanamycin/trimethoprim/ciprofloxacin/nalidixic acid-resistant Escherichia coli 85 assessed as growth inhibition after 18 to 24 hrs by broth microdilution method; assay type: functional
Escherichia coli [3] = experiment: Antibacterial activity against chloramphenicol/ampicillin/kanamycin/trimethoprim/ciprofloxacin/nalidixic acid-resistant Escherichia coli 132 assessed as growth inhibition after 18 to 24 hrs by broth microdilution method; assay type: functional
Escherichia coli [4] = experiment: Antibacterial activity against chloramphenicol/ampicillin/trimethoprim/ciprofloxacin/nalidixic acid-resistant Escherichia coli 59 assessed as growth inhibition after 18 to 24 hrs by broth microdilution method; assay type: functional
Escherichia coli [5] = experiment: Antibacterial activity against ampicillin/tetracycline/piperacillin-resistant Escherichia coli WB31 isolated from water source assessed as growth inhibition after 18 to 24 hrs by broth microdilution method
Escherichia coli [6] = experiment: Bactericidal activity against ampicillin/trimethoprim/cefazolinl/piperacillin/cefuroxime/cefoxitine/cefepime/cefotaxime-resistant Escherichia coli KP21 isolated from water source by agar plating method
Escherichia coli [7] = experiment: Antibacterial activity against multidrug-resistant Escherichia coli IP9 isolated from water source assessed as growth inhibition after 18 to 24 hrs by broth microdilution method
Escherichia coli [8] = experiment: Antibacterial activity against Escherichia coli DH5[alpha] assessed as growth inhibition after 18 to 24 hrs by broth microdilution method; assay type: functional
Homo sapiens = organism: Homo sapiens; experiment: Inhibition of human DNA topoisomerase-1B using supercoiled pHOT1 plasmid DNA as substrate assessed as inhibition of DNA relaxation at 100 uM after 30 mins by agarose gel electrophoresis
Escherichia coli [9] = experiment: Bactericidal activity against ampicillin/trimethoprim/nalidixic acid-resistant Escherichia coli 118 by agar plating method; assay type: functional
Escherichia coli [10] = experiment: Antibacterial activity against ampicillin/chloramphenicol/tetracycline/trimethoprim/ciprofloxacin-resistant Escherichia coli KK45 isolated from water source assessed as growth inhibition after 18 to 24 hrs by broth microdilution method
Escherichia coli [11] = experiment: Bactericidal activity against Escherichia coli DH5[alpha] by agar plating method; assay type: functional
[12] = Inhibition of Escherichia coli DNA topoisomerase-1A using supercoiled pHOT1 plasmid DNA as substrate assessed as inhibition of DNA relaxation after 30 mins by agarose gel electrophoresis
Procedure, shortened: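 Supercoiled plasmid DNA incubated with E. coli Topo IA in the presence of compound at […]. Relaxation products were resolved by electrophoresis on 1% agarose gel.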

Escherichia coli [13] = experiment: Bactericidal activity against chloramphenicol/ampicillin/kanamycin/trimethoprim/ciprofloxacin/nalidixic acid-resistant Escherichia coli 132 by agar plating method; assay type: functional
Escherichia coli [14] = experiment: Antibacterial activity against multidrug-resistant Escherichia coli IS 54 isolated from water source assessed as growth inhibition after 18 to 24 hrs by broth microdilution method; conditions: IS 54, Water
Escherichia coli [15] = experiment: Antibacterial activity against ampicillin/trimethoprim/piperacillin-resistant Escherichia coli MKNJ isolated from water source assessed as growth inhibition after 18 to 24 hrs by broth microdilution method
Escherichia coli [16] = experiment: Antibacterial activity against tetracycline/trimethoprim-resistant Escherichia coli IST isolated from water source assessed as growth inhibition after 18 to 24 hrs by broth microdilution method
Escherichia coli [17] = experiment: Bactericidal activity against ampicillin/chloramphenicol/tetracycline/trimethoprim/ciprofloxacin-resistant Escherichia coli KK45 isolated from water source by agar plating method
Escherichia coli [18] = experiment: Bactericidal activity against ampicillin/tetracycline/piperacillin-resistant Escherichia coli WB31 isolated from water source by agar plating method
Escherichia coli [19] = experiment: Antibacterial activity against ampicillin/chloramphenicol/ciprofloxacin/gentamicin/tetracycline-resistant Escherichia coli 401 assessed as growth inhibition after 18 to 24 hrs by broth microdilution method; assay type: functional
Escherichia coli [20] = experiment: Antibacterial activity against ampicillin/trimethoprim/cefazolinl/piperacillin/cefuroxime/cefoxitine/cefepime/cefotaxime-resistant Escherichia coli KP21 isolated from water source assessed as growth inhibition after 18 to 24 hrs by broth microdilution method
Escherichia coli [21] = experiment: Antibacterial activity against ampicillin/kanamycin/trimethoprim/tetracyclin/ciprofloxacin/nalidixic acid-resistant Escherichia coli 81 assessed as growth inhibition after 18 to 24 hrs by broth microdilution method; assay type: functional
Escherichia coli [22] = experiment: Bactericidal activity against chloroamphenicol/ampicillin/kanamycin/trimethoprim/ciprofloxacin/nalidixic acid-resistant Escherichia coli 85 by agar plating method; assay type: functional
Escherichia coli [23] = experiment: Antibacterial activity against ampicillin/tetracycline-resistant Escherichia coli IP18 isolated from water source assessed as growth inhibition after 18 to 24 hrs by broth microdilution method
Escherichia coli [24] = experiment: Bactericidal activity against tetracycline/trimethoprim-resistant Escherichia coli IST isolated from water source by agar plating method
Escherichia coli [25] = experiment: Antibacterial activity against chloramphenicol/ampicillin/kanamycin/trimethoprim/ciprofloxacin/nalidixic acid-resistant Escherichia coli 151 assessed as growth inhibition after 18 to 24 hrs by broth microdilution method; assay type: functional
Escherichia coli [26] = experiment: Bactericidal activity against cefazolinl/ampicillin/piperacillin/cefuroxime/cefepime/cefotaxime/tetracycline/ciprofloxacin-resistant Escherichia coli NG3 isolated from water source by agar plating method
Escherichia coli [27] = experiment: Antibacterial activity against ampicillin/trimethoprim/nalidixic acid-resistant Escherichia coli 118 assessed as growth inhibition after 18 to 24 hrs by broth microdilution method; assay type: functional
Escherichia coli [28] = experiment: Bactericidal activity against chloramphenicol/ampicillin/kanamycin/trimethoprim/ciprofloxacin/nalidixic acid-resistant Escherichia coli 151 by agar plating method; assay type: functional
Escherichia coli [29] = experiment: Bactericidal activity against ampicillin/trimethoprim/piperacillin-resistant Escherichia coli MKNJ isolated from water source by agar plating method
Escherichia coli [30] = experiment: Bactericidal activity against ampicillin/ciprofloxacin/gentamicin/tetracycline-resistant Escherichia coli 555 by agar plating method; assay type: functional
Escherichia coli [31] = experiment: Antibacterial activity against ampicillin/tetracycline/gentamicin-resistant Escherichia coli 451 assessed as growth inhibition after 18 to 24 hrs by broth microdilution method; assay type: functional
Escherichia coli [32] = experiment: Bactericidal activity against Escherichia coli ATCC 25922 by agar plating method; assay type: functional
Escherichia coli [33] = experiment: Inhibition of Escherichia coli DNA gyrase using relaxed pHOT1 plasmid DNA as substrate assessed as inhibition of DNA supercoiling up to 100 uM after 30 mins by agarose gel electrophoresis

## COc1ccc(-c2nc3ccc(-c4nc5ccc(N6CCN(c7ncccn7)CC6)cc5[nH]4)cc3[nH]2)cc1OC
Escherichia coli [1]
  MBC: 32 µg/mL (≈ 60.1 µM)
Escherichia coli [2]
  MIC50: 32 µg/mL (≈ 60.1 µM)
  MIC90: 55.8 µg/mL (≈ 105 µM)
Escherichia coli [3]
  MIC50: 64 µg/mL (≈ 120 µM)
  MIC90: 122 µg/mL (≈ 229 µM)
Escherichia coli [4]
  MIC50: 16 µg/mL (≈ 30 µM)
  MIC90: 30.2 µg/mL (≈ 56.7 µM)
Escherichia coli [5]
  MIC50: 16 µg/mL (≈ 30 µM)
  MIC90: 30.2 µg/mL (≈ 56.7 µM)
Escherichia coli [6]
  MBC: 64 µg/mL (≈ 120 µM)
Escherichia coli [7]
  MIC50: 128 µg/mL (≈ 240 µM)
Escherichia coli [8]
  MIC50: 2 µg/mL (≈ 3.76 µM)
  MIC90: 3.6 µg/mL (≈ 6.76 µM)
Homo sapiens
  inhibition: Active
Escherichia coli [9]
  MBC: 8 µg/mL (≈ 15 µM)
Escherichia coli [10]
  MIC50: 16 µg/mL (≈ 30 µM)
  MIC90: 30.2 µg/mL (≈ 56.7 µM)
Escherichia coli [11]
  MBC: 4 µg/mL (≈ 7.51 µM)
[12]
  IC50: 6.2 µM
Escherichia coli [13]
  MBC: 128 µg/mL (≈ 240 µM)
Escherichia coli [14]
  MIC50: 32 µg/mL (≈ 60.1 µM)
  MIC90: 61.6 µg/mL (≈ 116 µM)
Escherichia coli [15]
  MIC50: 32 µg/mL (≈ 60.1 µM)
  MIC90: 61.4 µg/mL (≈ 115 µM)
Escherichia coli [16]
  MIC50: 16 µg/mL (≈ 30 µM)
  MIC90: 30.8 µg/mL (≈ 57.8 µM)
Escherichia coli [17]
  MBC: 32 µg/mL (≈ 60.1 µM)
Escherichia coli [18]
  MBC: 32 µg/mL (≈ 60.1 µM)
Escherichia coli [19]
  MIC50: 16 µg/mL (≈ 30 µM)
  MIC90: 29 µg/mL (≈ 54.4 µM)
Escherichia coli [20]
  MIC50: 32 µg/mL (≈ 60.1 µM)
  MIC90: 60.5 µg/mL (≈ 114 µM)
Escherichia coli [21]
  MIC50: 16 µg/mL (≈ 30 µM)
  MIC90: 29.7 µg/mL (≈ 55.8 µM)
Escherichia coli [22]
  MBC: 64 µg/mL (≈ 120 µM)
Escherichia coli [23]
  MIC50: 16 µg/mL (≈ 30 µM)
  MIC90: 30.8 µg/mL (≈ 57.8 µM)
Escherichia coli [24]
  MBC: 32 µg/mL (≈ 60.1 µM)
Escherichia coli [25]
  MIC50: 16 µg/mL (≈ 30 µM)
  MIC90: 30.4 µg/mL (≈ 57.1 µM)
Escherichia coli [26]
  MBC: 32 µg/mL (≈ 60.1 µM)
Escherichia coli [27]
  MIC50: 4 µg/mL (≈ 7.51 µM)
  MIC90: 7.4 µg/mL (≈ 13.9 µM)
Escherichia coli [28]
  MBC: 32 µg/mL (≈ 60.1 µM)
Escherichia coli [29]
  MBC: 64 µg/mL (≈ 120 µM)
Escherichia coli [30]
  MBC: 64 µg/mL (≈ 120 µM)
Escherichia coli [31]
  MIC50: 16 µg/mL (≈ 30 µM)
  MIC90: 28.8 µg/mL (≈ 54.1 µM)
Escherichia coli [32]
  MBC: 64 µg/mL (≈ 120 µM)
Escherichia coli [33]
  inhibition: inactive

## COc1ccc(-c2nc3ccc(-c4nc5ccc(N6CCN(c7ccncc7)CC6)cc5[nH]4)cc3[nH]2)cc1OC
Escherichia coli [1]
  MBC: 4 µg/mL (≈ 7.52 µM)
Escherichia coli [2]
  MIC50: 2 µg/mL (≈ 3.76 µM)
  MIC90: 3.6 µg/mL (≈ 6.77 µM)
Escherichia coli [3]
  MIC50: 2 µg/mL (≈ 3.76 µM)
  MIC90: 3.7 µg/mL (≈ 6.96 µM)
Escherichia coli [4]
  MIC50: 1 µg/mL (≈ 1.88 µM)
  MIC90: 3.6 µg/mL (≈ 6.77 µM)
Escherichia coli [5]
  MIC50: 2 µg/mL (≈ 3.76 µM)
  MIC90: 3.7 µg/mL (≈ 6.96 µM)
Escherichia coli [6]
  MBC: 4 µg/mL (≈ 7.52 µM)
Escherichia coli [7]
  MIC50: 2 µg/mL (≈ 3.76 µM)
  MIC90: 3.6 µg/mL (≈ 6.77 µM)
Escherichia coli [8]
  MIC50: 0.5 µg/mL (≈ 0.941 µM)
  MIC90: 1.8 µg/mL (≈ 3.39 µM)
Homo sapiens
  inhibition: inactive
Escherichia coli [9]
  MBC: 2 µg/mL (≈ 3.76 µM)
Escherichia coli [10]
  MIC50: 2 µg/mL (≈ 3.76 µM)
  MIC90: 3.7 µg/mL (≈ 6.96 µM)
Escherichia coli [11]
  MBC: 1 µg/mL (≈ 1.88 µM)
[12]
  IC50: 6.2 µM
Escherichia coli [13]
  MBC: 4 µg/mL (≈ 7.52 µM)
Escherichia coli [14]
  MIC50: 1 µg/mL (≈ 1.88 µM)
  MIC90: 1.7 µg/mL (≈ 3.2 µM)
Escherichia coli [15]
  MIC50: 2 µg/mL (≈ 3.76 µM)
  MIC90: 3.7 µg/mL (≈ 6.96 µM)
Escherichia coli [16]
  MIC50: 0.5 µg/mL (≈ 0.941 µM)
  MIC90: 0.8 µg/mL (≈ 1.5 µM)
Escherichia coli [17]
  MBC: 4 µg/mL (≈ 7.52 µM)
Escherichia coli [18]
  MBC: 4 µg/mL (≈ 7.52 µM)
Escherichia coli [19]
  MIC50: 1 µg/mL (≈ 1.88 µM)
  MIC90: 1.6 µg/mL (≈ 3.01 µM)
Escherichia coli [20]
  MIC50: 2 µg/mL (≈ 3.76 µM)
  MIC90: 3.6 µg/mL (≈ 6.77 µM)
Escherichia coli [21]
  MIC50: 2 µg/mL (≈ 3.76 µM)
  MIC90: 3.1 µg/mL (≈ 5.83 µM)
Escherichia coli [22]
  MBC: 4 µg/mL (≈ 7.52 µM)
Escherichia coli [23]
  MIC50: 2 µg/mL (≈ 3.76 µM)
  MIC90: 3.7 µg/mL (≈ 6.96 µM)
Escherichia coli [24]
  MBC: 1 µg/mL (≈ 1.88 µM)
Escherichia coli [25]
  MIC50: 1 µg/mL (≈ 1.88 µM)
  MIC90: 1.7 µg/mL (≈ 3.2 µM)
Escherichia coli [26]
  MBC: 2 µg/mL (≈ 3.76 µM)
Escherichia coli [27]
  MIC50: 1 µg/mL (≈ 1.88 µM)
  MIC90: 1.7 µg/mL (≈ 3.2 µM)
Escherichia coli [28]
  MBC: 2 µg/mL (≈ 3.76 µM)
Escherichia coli [29]
  MBC: 4 µg/mL (≈ 7.52 µM)
Escherichia coli [30]
  MBC: 64 µg/mL (≈ 120 µM)
Escherichia coli [31]
  MIC50: 2 µg/mL (≈ 3.76 µM)
  MIC90: 3.6 µg/mL (≈ 6.77 µM)
Escherichia coli [32]
  MBC: 4 µg/mL (≈ 7.52 µM)
Escherichia coli [33]
  inhibition: inactive
